Assay results published in ChEMBL document CHEMBL1136016, “Synthesis, biological activity, and molecular modeling investigation of new pyrazolo[4,3-e]-1,2,4-triazolo[1,5-c]pyrimidine derivatives as human A(3) adenosine receptor antagonists” (J Med Chem, 2002).
pIC50, pKi: −log10 of the molar value.

Assays:
[1] = biological target: T1, Adenosine receptor A3 (Homo sapiens, UniProt P0DMS8); assay: Inhibition of IB-MECA agonist-mediated cAMP production in CHO cell membranes expressing human Adenosine A3 receptor; range 4.4-15.2; type: functional, cell-based
T1 sequence (P0DMS8 whole entry): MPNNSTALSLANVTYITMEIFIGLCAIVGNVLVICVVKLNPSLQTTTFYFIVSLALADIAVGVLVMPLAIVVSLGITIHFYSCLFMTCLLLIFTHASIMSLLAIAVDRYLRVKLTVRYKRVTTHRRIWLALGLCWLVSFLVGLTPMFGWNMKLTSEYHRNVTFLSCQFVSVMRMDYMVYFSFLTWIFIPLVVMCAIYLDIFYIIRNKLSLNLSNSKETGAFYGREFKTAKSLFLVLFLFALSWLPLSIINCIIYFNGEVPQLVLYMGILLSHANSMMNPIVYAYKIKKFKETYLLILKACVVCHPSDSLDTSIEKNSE

[2] = biological target: T2, Adenosine receptor A2b (Homo sapiens, UniProt P29275); assay: Displacement of [3H]DPCPX from human Adenosine A2B receptor expressed in HEK293 cells; range 89-116; type: cell-based
T2 sequence (P29275 whole entry): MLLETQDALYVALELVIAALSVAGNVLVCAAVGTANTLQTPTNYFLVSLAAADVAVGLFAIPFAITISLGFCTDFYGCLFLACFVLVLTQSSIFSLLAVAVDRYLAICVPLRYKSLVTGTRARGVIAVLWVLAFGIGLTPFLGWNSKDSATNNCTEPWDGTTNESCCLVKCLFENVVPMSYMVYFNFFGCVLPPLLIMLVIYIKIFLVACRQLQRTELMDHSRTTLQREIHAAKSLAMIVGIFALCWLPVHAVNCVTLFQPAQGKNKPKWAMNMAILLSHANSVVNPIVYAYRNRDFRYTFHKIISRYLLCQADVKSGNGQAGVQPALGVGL
Summary of the method: (§1)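 Membranes from HEK-293 cells with human recombinant A2B receptor. Incubation 60 min at 25 °C in 50 mM Tris HCl, 10 mM MgCl2, 1 mM EDTA, 0.1 mM benzamidine, pH 7.4, with 2 IU/mL adenosine deaminase and 40 nM [3H]DPCPX. At least six to eight test concentrations. Nonspecific binding defined with NECA. n = 3-6.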

[3] = biological target: Adenosine receptors; A2b & A3 (Homo sapiens) (UniProt P29275+P0DMS8); assay: Selectivity ratio (h2B/hA3); type: protein assay
[4] = biological target: T3, Adenosine receptor A1 (Homo sapiens, UniProt P30542); assay: Displacement of [3H]DPCPX from human Adenosine A1 receptor expressed in CHO cells; range 332-479; type: cell-based
T3 sequence (P30542 whole entry): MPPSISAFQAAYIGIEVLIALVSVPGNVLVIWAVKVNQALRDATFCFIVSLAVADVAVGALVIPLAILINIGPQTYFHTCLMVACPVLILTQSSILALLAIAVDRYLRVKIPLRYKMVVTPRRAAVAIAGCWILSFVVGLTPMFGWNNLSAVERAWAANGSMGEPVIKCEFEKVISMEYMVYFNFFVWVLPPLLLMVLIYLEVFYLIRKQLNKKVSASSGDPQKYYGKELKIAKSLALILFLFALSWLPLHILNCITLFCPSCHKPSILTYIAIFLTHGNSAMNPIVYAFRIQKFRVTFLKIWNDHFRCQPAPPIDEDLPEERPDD
Summary of the method: (§2)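 Human recombinant A1 receptor in CHO cell membranes, resuspended in 50 mM Tris HCl pH 7.4. Displacement run 120 min at 25 °C with 1 nM [3H]DPCPX, 50 µg protein per assay, and at least six to eight test concentrations. Nonspecific binding defined with CHA. Bound and free separated on glass-fiber filters; filter radioactivity counted. n = 3-6.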

[5] = biological target: T1, Adenosine receptor A3; assay: Displacement of [3H]MRE3008-F20 binding at human Adenosine A3 receptor expressed in HEK cells; range 0.82-1.01; type: cell-based, HEK293
[6] = biological target: Adenosine receptors; A1 & A3 (Homo sapiens) (UniProt P30542+P0DMS8); assay: Selectivity ratio (hA1/hA3); type: protein assay
[7] = biological target: T4, Adenosine receptor A2a (Homo sapiens, UniProt P29274); assay: Displacement of [3H]SCH-58261 from human Adenosine A2A receptor expressed in HEK293 cells; range 174-230; type: cell-based
T4 sequence (P29274 whole entry): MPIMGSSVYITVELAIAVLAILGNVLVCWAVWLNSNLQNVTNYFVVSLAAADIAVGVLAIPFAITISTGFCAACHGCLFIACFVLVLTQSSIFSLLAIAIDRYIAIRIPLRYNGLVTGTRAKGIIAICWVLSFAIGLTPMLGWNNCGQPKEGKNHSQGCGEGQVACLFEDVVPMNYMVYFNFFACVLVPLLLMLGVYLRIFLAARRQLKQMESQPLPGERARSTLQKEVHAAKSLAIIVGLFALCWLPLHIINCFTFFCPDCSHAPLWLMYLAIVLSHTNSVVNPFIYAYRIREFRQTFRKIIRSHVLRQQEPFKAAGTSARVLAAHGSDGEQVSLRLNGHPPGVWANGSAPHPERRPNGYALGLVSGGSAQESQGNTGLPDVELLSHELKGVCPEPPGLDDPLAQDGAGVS

[8] = biological target: T1, Adenosine receptor A3; assay: biochemical
[9] = biological target: T3, Adenosine receptor A1; assay: Displacement of [3H]DPCPX from human Adenosine A1 receptor expressed in CHO cells; range 180-345; type: cell-based; summary of the method: as §2
[10] = biological target: T2, Adenosine receptor A2b; assay: Displacement of [3H]-DPCPX from human Adenosine A2B receptor expressed in HEK293 cells; range 125-218; type: cell-based
Summary of the method: (§3)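 HEK-293 membranes expressing the human receptor were incubated 60 min at 25 °C. Six to eight test concentrations were used. Nonspecific binding was set with NECA. n = 3-6.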

[11] = biological target: T4, Adenosine receptor A2a; assay: Displacement of [3H]SCH-58261 from human Adenosine A2A receptor expressed in HEK293 cells; range 73-138; type: cell-based
[12] = biological target: T3, Adenosine receptor A1; assay: Displacement of [3H]DPCPX from human Adenosine A1 receptor expressed in CHO cells; range 210-376; type: cell-based
[13] = biological target: T2, Adenosine receptor A2b; assay: Displacement of [3H]DPCPX from human Adenosine A2B receptor expressed in HEK293 cells; range 127-203; type: cell-based; summary of the method: as §3
[14] = biological target: T1, Adenosine receptor A3; assay: biochemical; remark: listed apart in the source
[15] = biological target: T4, Adenosine receptor A2a; assay: Displacement of [3H]SCH-58261 from human Adenosine A2A receptor expressed in HEK293 cells; range 18-33; type: cell-based
[16] = biological target: T4, Adenosine receptor A2a; assay: Displacement of [3H]SCH-58261 from human Adenosine A2A receptor expressed in HEK293 cells; range 33-48; type: cell-based
[17] = biological target: T2, Adenosine receptor A2b; assay: Displacement of [3H]DPCPX from human Adenosine A2B receptor expressed in HEK293 cells; range 67-115; type: cell-based; summary of the method: as §3
[18] = biological target: T1, Adenosine receptor A3; assay: biochemical; remark: listed apart in the source
[19] = biological target: T3, Adenosine receptor A1; assay: Displacement of [3H]DPCPX from human Adenosine A1 receptor expressed in CHO cells; range 275-386; type: cell-based; summary of the method: as §2
[20] = biological target: T3, Adenosine receptor A1; assay: Displacement of [3H]DPCPX from human Adenosine A1 receptor expressed in CHO cells; range 885-1163; type: cell-based; summary of the method: as §2
[21] = biological target: T2, Adenosine receptor A2b; assay: Displacement of [3H]DPCPX from human Adenosine A2B receptor expressed in HEK293 cells; range 128-156; type: cell-based; summary of the method: as §1
[22] = biological target: T4, Adenosine receptor A2a; assay: Displacement of [3H]SCH-58261 from human Adenosine A2A receptor expressed in HEK293 cells; range 552-839; type: cell-based
[23] = biological target: T1, Adenosine receptor A3; assay: biochemical; remark: listed apart in the source
[24] = biological target: T1, Adenosine receptor A3; assay: Inhibition of IB-MECA agonist-mediated cAMP production in CHO cell membranes expressing human Adenosine A3 receptor; range 1.8-5.6; type: functional, cell-based
[25] = biological target: T3, Adenosine receptor A1; assay: Displacement of [3H]DPCPX from human Adenosine A1 receptor expressed in CHO cells; range 198-382; type: cell-based; summary of the method: as §2
[26] = biological target: T4, Adenosine receptor A2a; assay: Displacement of [3H]SCH-58261 from human Adenosine A2A receptor expressed in HEK293 cells; range 96-133; type: cell-based
[27] = biological target: T2, Adenosine receptor A2b; assay: Displacement of [3H]DPCPX from human Adenosine A2B receptor expressed in HEK293 cells; range 149-204; type: cell-based; summary of the method: as §3
[28] = biological target: T1, Adenosine receptor A3; assay: biochemical; remark: listed apart in the source

SMILES: Cn1cc2c(nc(NC(=O)Nc3ccccc3Cl)n3nc(-c4ccco4)nc23)n1
- pIC50 [1]: 8.09
- pKi [2]: 7.00
- Ratio [3]: 111
- pKi [4]: 6.40
- pKi [5]: 9.04
- Ratio [6]: 440
- pKi [7]: 6.70

SMILES: CCCn1cc2c(nc(NC(=O)Nc3ccccc3OC)n3nc(-c4ccco4)nc23)n1
- pKi [8]: 9.47
- pKi [9]: 6.60
- pKi [10]: 6.78
- Ratio [3]: 485
- pKi [11]: 7.00
- Ratio [6]: 735

SMILES: CCCCn1cc2c(nc(NC(=O)Nc3ccc(C)cc3)n3nc(-c4ccco4)nc23)n1
- pKi [12]: 6.55
- pKi [13]: 6.79
- Ratio [3]: 767
- pKi [14]: 9.68
- pKi [15]: 7.62
- Ratio [6]: 1340

SMILES: CCn1cc2c(nc(NC(=O)Nc3ccccc3)n3nc(-c4ccco4)nc23)n1
- pKi [16]: 7.40
- pKi [17]: 7.06
- Ratio [3]: 489
- pKi [18]: 9.74
- pKi [19]: 6.49
- Ratio [6]: 1810

SMILES: Cn1cc2c(nc(NC(=O)Nc3ccc4c(c3)OCO4)n3nc(-c4ccco4)nc23)n1
- pKi [20]: 5.99
- pKi [21]: 6.85
- Ratio [3]: 592
- pKi [22]: 6.17
- pKi [23]: 9.62
- pIC50 [24]: 8.49
- Ratio [6]: 4230

SMILES: CCCn1cc2c(nc(NC(=O)Nc3cccc(OC)c3)n3nc(-c4ccco4)nc23)n1
- pKi [25]: 6.56
- pKi [26]: 6.95
- Ratio [3]: 438
- pKi [27]: 6.76
- Ratio [6]: 688
- pKi [28]: 9.40
